Assay [1] addresses D(1A) dopamine receptor (Rattus norvegicus) (UniProt P18901). Kind of assay: Binding affinity against Dopamine receptor D1 by using [3H]SCH-23390 as radioligand. The method in brief:
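Rat corpus striatum homogenate (30 μg protein) in 10 mM Tris with 150 mM NaCl, pH 7.4. Incubated 30 min at 30 °C with 0.3 nM [3H]SCH-23390; 300 nM cis-(Z)-flupenthixol defined nonspecific binding. Test ligand at 6–8 concentrations (0.01–10 000 nM) in triplicate, then filtration and scintillation counting. IC50 from sigmoidal fit converted to K0.5 = IC50/(1 + L/KD); assay repeated twice, ± SEM.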

Assay [2] has as its target D(2) dopamine receptor (Rattus norvegicus) (UniProt P61169). Kind of assay: Binding affinity against Dopamine receptor D2 by using [3H]- radioligand. An outline of the steps:
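D2 competition assay on rat corpus striatum homogenate (30 μg protein) in 10 mM Tris/150 mM NaCl, pH 7.4, at 30 °C for 90 min. Radioligand was 0.065 nM [3H]emonapride (YM-09151); 250 nM (+)-butaclamol defined nonspecific binding. Six to eight test concentrations spanning 0.01–10 000 nM, in triplicate. Sigmoidal-fit IC50 converted to K0.5 via IC50/(1 + L/KD); repeated twice, ± SEM.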

Assay [3] is described as follows: Binding affinity against Sigma receptor type 3 by using [3H]-(-)-H2-PAT as radioligand. The note with it: Rattus norvegicus.
Assay [4] addresses D(3) dopamine receptor (Homo sapiens) (UniProt P35462). In words: Binding affinity against Dopamine receptor D3 by using [3H]- radioligand.
The target of assay [5] is D(1A) dopamine receptor (Rattus norvegicus) (UniProt P18901).
The target of assay [6] is D(2) dopamine receptor (Rattus norvegicus) (UniProt P61169).
Assay [7] addresses Sigma non-opioid intracellular receptor 1 (Rattus norvegicus) (UniProt Q9R0C9).

The record followed here is ChEMBL document CHEMBL1128562, “1-Phenyl-3-amino-1,2,3,4-tetrahydronaphthalenes and related derivatives as ligands for the neuromodulatory sigma 3 receptor: further structure-activity relationships” (J Med Chem, 1995).

D(3) dopamine receptor (Homo sapiens), sequence (P35462 whole entry, looked up): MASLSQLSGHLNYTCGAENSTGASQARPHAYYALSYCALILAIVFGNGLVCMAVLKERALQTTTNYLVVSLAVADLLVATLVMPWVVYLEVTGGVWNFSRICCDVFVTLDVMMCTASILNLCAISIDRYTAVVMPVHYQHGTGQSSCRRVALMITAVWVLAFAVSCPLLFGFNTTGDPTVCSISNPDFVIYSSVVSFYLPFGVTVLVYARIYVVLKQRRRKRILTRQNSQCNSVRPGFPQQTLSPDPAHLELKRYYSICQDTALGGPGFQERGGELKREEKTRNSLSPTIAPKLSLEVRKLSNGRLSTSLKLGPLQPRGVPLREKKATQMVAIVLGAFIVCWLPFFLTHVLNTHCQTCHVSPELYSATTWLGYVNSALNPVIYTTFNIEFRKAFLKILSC
D(2) dopamine receptor (Rattus norvegicus), sequence (P61169 whole entry): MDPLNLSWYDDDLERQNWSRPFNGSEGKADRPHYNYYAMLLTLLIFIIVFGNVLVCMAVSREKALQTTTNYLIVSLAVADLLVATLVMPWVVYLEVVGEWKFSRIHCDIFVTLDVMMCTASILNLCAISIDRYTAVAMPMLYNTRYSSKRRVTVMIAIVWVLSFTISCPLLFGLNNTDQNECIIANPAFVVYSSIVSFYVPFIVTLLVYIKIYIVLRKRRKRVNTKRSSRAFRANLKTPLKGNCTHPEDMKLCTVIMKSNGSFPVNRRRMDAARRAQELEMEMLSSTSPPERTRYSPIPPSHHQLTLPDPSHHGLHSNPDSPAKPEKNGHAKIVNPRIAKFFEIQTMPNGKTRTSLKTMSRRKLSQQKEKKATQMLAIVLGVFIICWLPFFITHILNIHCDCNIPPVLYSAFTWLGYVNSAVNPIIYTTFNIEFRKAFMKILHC
D(1A) dopamine receptor (Rattus norvegicus), sequence (P18901 whole entry): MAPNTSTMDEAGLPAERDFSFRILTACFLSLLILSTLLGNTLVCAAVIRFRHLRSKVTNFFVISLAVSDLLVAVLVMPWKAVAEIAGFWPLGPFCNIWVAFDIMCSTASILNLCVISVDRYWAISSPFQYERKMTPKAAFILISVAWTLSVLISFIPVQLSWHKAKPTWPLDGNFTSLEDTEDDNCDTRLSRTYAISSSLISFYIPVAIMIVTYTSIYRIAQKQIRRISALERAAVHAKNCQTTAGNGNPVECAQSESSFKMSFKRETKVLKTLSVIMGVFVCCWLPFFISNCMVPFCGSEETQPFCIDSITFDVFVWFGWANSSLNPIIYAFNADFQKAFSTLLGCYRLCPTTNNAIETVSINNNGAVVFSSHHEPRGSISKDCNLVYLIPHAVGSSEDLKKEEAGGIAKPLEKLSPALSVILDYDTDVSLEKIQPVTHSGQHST
Sigma non-opioid intracellular receptor 1 (Rattus norvegicus), sequence (Q9R0C9 whole entry): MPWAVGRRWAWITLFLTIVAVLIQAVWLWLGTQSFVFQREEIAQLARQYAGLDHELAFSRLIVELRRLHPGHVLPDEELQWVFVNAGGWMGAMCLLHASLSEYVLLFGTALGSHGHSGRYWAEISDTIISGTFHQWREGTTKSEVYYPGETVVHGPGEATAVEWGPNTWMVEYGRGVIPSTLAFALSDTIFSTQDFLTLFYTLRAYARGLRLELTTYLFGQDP

Regarding `c1ccc(CCCCN[C@@H]2Cc3ccccc3[C@@H](c3ccccc3)C2)cc1`, the Ki 0.5 in assay [1] came to 1530 nM; in assay [2], 1600 nM; in assay [3], 1050 nM.

In assay [3], `CN(C)[C@@H]1Cc2ccccc2[C@H](c2ccccc2)C1` yielded a Ki 0.5 of 74 nM.

For `CN(C)[C@H]1CCc2ccccc2[C@H](c2ccccc2)C1`, the Ki 0.5 in assay [1] is > 5000 nM; in assay [2], > 5000 nM; in assay [4], > 1000 nM; in assay [3], 120 nM.

In the case of `CN(CCCCc1ccccc1)[C@@H]1Cc2ccccc2[C@@H](c2ccccc2)C1`, the Ki 0.5 in assay [1] was determined as 440 nM; in assay [2], 240 nM; in assay [3] it was 280 nM.

Consider `CN(C)[C@H]1Cc2ccccc2[C@@](C)(c2ccccc2)C1`, for which the Ki 0.5 was > 2500 nM in assay [1], > 5000 nM in assay [2], 1000 nM in assay [4] and 2.5 nM in assay [3].

Turning to `CN[C@@H]1Cc2ccccc2[C@@H](c2ccccc2)C1`, the Ki 0.5 in assay [1] is > 5000 nM; in assay [2], > 5000 nM; in assay [4] it was > 1000 nM; in assay [3], 120 nM.

As for `CN(CCc1ccccc1)[C@@H]1Cc2ccccc2[C@@H](c2ccccc2)C1`, the results for the Ki 0.5 in assay [1], in assay [2] and in assay [3] were 54 nM, 370 nM and 150 nM, respectively.

In the case of `CN(C)[C@@H]1CCc2ccccc2[C@@H](c2ccccc2)C1`, the Ki 0.5 in assay [1] was > 5000 nM; in assay [2], 5000 nM; in assay [4], 1000 nM; in assay [3] it was 21.8 nM.

On to `CN(C)[C@@H]1Cc2ccccc2[C@@](C)(c2ccccc2)C1`, for which the Ki 0.5 in assay [1] is > 5000 nM; in assay [2], > 5000 nM; in assay [4], > 1000 nM; in assay [3] it was 18.2 nM.

On to `C[N+](C)(C)[C@@H]1Cc2ccccc2[C@@H](c2ccccc2)C1`, for which the Ki 0.5 was > 5000 nM in assay [1], > 2500 nM in assay [2], > 1000 nM in assay [4] and 35 nM in assay [3].

As for `CN(C)[C@@H]1Cc2ccccc2[C@@H](c2ccccc2)C1` (stereo in doubt; (+)-2), the Ki 0.5 in assay [1] was > 5000 nM; in assay [2], > 5000 nM; in assay [4] it was 1000 nM; in assay [3] it was 13.5 nM.

As for `CN(C)[C@@H]1Cc2ccccc2[C@@H](c2ccccc2)C1` (stereo in doubt; 2), the Ki 0.5 in assay [1] was 2500 nM; in assay [2], 5000 nM; in assay [4] it was 1000 nM; in assay [3], 1.1 nM.

As for `c1ccc(CCCN[C@@H]2Cc3ccccc3[C@@H](c3ccccc3)C2)cc1`, the Ki 0.5 in assay [1] is > 5000 nM; in assay [2], 5000 nM; in assay [3], 2530 nM.

For `CN(C)[C@@H]1Cc2cc(Cl)c(O)cc2[C@@H](c2ccccc2)C1`, the Ki 0.5 in assay [5] is 420 nM; in assay [6], 260 nM; in assay [7] it was 2000 nM; in assay [4], 300 nM; in assay [3] it was 0.3 nM.

Consider `CN(CCCc1ccccc1)[C@@H]1Cc2ccccc2[C@@H](c2ccccc2)C1`, for which the Ki 0.5 in assay [1] is 380 nM; in assay [2] it was 540 nM; in assay [3], 300 nM.

Take `CN(C)[C@@H]1Cc2ccccc2[C@@H](c2ccccc2)C1` (stereo in doubt; (-)-2): the Ki 0.5 was > 5000 nM in assay [1], > 5000 nM in assay [2], > 1000 nM in assay [4] and 0.5 nM in assay [3].

As to `CN(C)[C@@H]1CCc2ccccc2[C@@H]1c1ccccc1`, the Ki 0.5 in assay [1] was > 5000 nM; in assay [2] it was > 5000 nM; in assay [4], > 1000 nM; in assay [3] it was 1300 nM.

As to `CN(C)[C@@H]1CCc2ccccc2[C@H]1c1ccccc1`, the Ki 0.5 in assay [1] was > 5000 nM; in assay [2], > 5000 nM; in assay [4] it was > 1000 nM; in assay [3], 980 nM.
